Assay results: article PMC6633905 (Molecular pharmaceutics, 2018)

Assays:
human DP1 receptors = target: T1, human DP1 receptors (Homo sapiens, UniProt Q13258); test: cAMP TR-FRET counter screen in C6-glioma cells, DP1; format: cell-based; details: read-out: DP1 KB; Schild KB; C6-glioma cells overexpressing DP1; agonist BW245C
T1 sequence (Q13258 1-359): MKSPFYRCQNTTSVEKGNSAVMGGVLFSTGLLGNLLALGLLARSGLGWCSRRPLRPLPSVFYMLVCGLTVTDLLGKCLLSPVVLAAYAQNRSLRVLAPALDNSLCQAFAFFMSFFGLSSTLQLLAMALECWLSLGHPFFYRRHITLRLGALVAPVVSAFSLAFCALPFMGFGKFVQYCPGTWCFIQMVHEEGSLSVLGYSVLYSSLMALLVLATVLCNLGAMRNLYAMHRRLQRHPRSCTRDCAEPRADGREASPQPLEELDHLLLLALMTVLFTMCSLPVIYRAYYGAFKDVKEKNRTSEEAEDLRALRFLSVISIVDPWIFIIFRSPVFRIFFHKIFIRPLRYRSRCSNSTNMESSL
Outline: (§1)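 Rat C6 glioma cells stably expressing the human receptor, seeded 4,000/well overnight; 0.5 h in HBSS with 20 μM rolipram at room temperature; test compound for 10 or 50 min, then rising agonist concentrations for 40 min. Lysis, cAMP-d2/anti-cAMP-Cryptate TR-FRET (F665/F590).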

human IP receptors = human IP receptors (Homo sapiens, UniProt P43119); test: cAMP TR-FRET counter screen in C6-glioma cells, IP; format: cell-based; details: read-out: IP KB; Schild KB; C6-glioma cells overexpressing IP; agonist iloprost
Outline: as §1

Chain of human IP receptors (P43119 whole entry): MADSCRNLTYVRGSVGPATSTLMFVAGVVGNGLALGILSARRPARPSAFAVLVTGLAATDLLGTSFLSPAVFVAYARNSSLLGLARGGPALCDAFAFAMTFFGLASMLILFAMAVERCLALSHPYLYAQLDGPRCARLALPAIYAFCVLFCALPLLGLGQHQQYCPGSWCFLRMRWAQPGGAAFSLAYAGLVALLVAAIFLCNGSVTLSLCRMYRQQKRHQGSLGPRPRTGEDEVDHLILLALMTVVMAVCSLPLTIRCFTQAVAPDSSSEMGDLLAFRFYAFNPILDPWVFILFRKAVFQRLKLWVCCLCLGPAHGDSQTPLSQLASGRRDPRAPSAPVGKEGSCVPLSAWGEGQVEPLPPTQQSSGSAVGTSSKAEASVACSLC

Kb (human DP1 receptors): 48.3 µM
Kb (human IP receptors): 1.7 µM
Compound: COc1ccc2cc(OCC3(C(=O)O)CN(C(=O)c4ccc(F)cc4)C3)ccc2c1 [PF-04418948]
